Values after ≈ are worked out from the molar mass of the structure shown.
How the values were obtained:
L1210 [1] = experiment: Cytotoxicity in the multiple tumor disk diffusion soft agar assay at the dose of 15 ug/disk against leukemia L1210; format: functional, Mus musculus
In short: (§1)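 Soft agar disk diffusion: bottom layer 0.8% noble agar, top layer 0.47% noble agar, both in 1:1 CMRL-Fischer medium with 11% horse serum. Top layer seeded with 5×10^3 L1210 cells or 10^6 solid tumor cells (C38, PO3). Drug applied on a dried 6-mm filter-paper disk. Incubation 7-11 days. Inhibition zone measured by inverted microscope, in units (1 unit = 30 μm).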

P388 [2] = experiment: In vivo T/C (survival time treated/survival time control x 100) was determined against P388 leukemia cells at 20 mg/Kg; format: functional, Mus musculus
In short: (§2)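 B6D2 F1 mice, at least five per group, were inoculated ip on day 0 with 10^6 viable P388 cells (25 mL/kg). Compounds were dissolved in distilled water and given ip (25 mL/kg) daily on days 1–4. Mortality was checked daily, with necropsy of dead animals. T/C×100 was median survival, treated versus control. Survivors beyond 50 days counted as cured and were excluded from the median.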

Mus musculus [3] = species on record: Mus musculus; experiment: (§3) In vitro cytotoxicity was determined against P388 leukemia cells; format: functional; settings: read-out: ID50 (the source's name)
In short: (§4)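 P388 cells in exponential growth, RPMI 1640 with 2 mM glutamine, 10 μM 2-mercaptoethanol and 10% FCS, 5% CO2, 37 °C. Cells at 10^5 cells/mL. Drugs in distilled water added on day 0. Cells counted by Coulter counter after 96 h. ID50 (μg/mL, 50% inhibition of proliferation) estimated by regression of concentration/response data.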

[4] = Cytotoxicity in the multiple tumor disk diffusion soft agar assay at the dose of 15 ug/disk against solid tumor C38.; format: functional, Mus musculus; in short: as §1
[5] = Cytotoxicity in the multiple tumor disk diffusion soft agar assay at the dose of 15 ug/disk against solid tumor PO3; format: functional, Mus musculus; in short: as §1
[6] = Tested for the change in body weight between day 1 and 7 for murine solid tumor model 3LL early stage that is subcutaneously implanted by the intravenous treatment at the dose of 20 mg/kg in 1-4 schedule; format: functional, Mus musculus
Mus musculus [7] = experiment: In vivo total number of survivors was determined against L1210 Leukemia cells out of 8 mouse at 50 day; format: functional, Leukemia cell
In short: (§5)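 B6D2 F1 mice, at least five per group, were inoculated ip on day 0 with 10^5 viable L1210 cells (25 mL/kg). Compounds were dissolved in distilled water and given ip (25 mL/kg) on days 1–4. Deaths were checked daily, with necropsy to separate tumor from toxic death. T/C×100 was median survival of treated over controls. Mice surviving over 50 days counted as cured and were excluded from the median.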

Mus musculus [8] = experiment: In vivo total number of survivors was determined against P388 leukemia cells out of 5 mouse at 50 day; format: functional; in short: as §2
[9] = Tested for mean number of metastases in treated/control animals x 100 (% T/C) for murine solid tumor model 3LL early stage that is intramuscularly implanted by the intravenous treatment at the dose of 20 mg/kg in 1-4 schedule; settings: Mus musculus
L1210 [10] = experiment: Tested for cytotoxicity in the multiple tumor disk diffusion soft agar assay at the dose of 15 ug/disk against leukemia L1210; range is 450-600; format: functional, Mus musculus; in short: as §1
P388 [11] = experiment: In vivo T/C (survival time treated/survival time control x 100) was determined against P388 leukemia cells at 40 mg/Kg; format: functional, Mus musculus; in short: as §2
P388 [12] = experiment: as §3; format: functional; settings: Mus musculus, read-out: ID50 (the source's name); in short: as §4
L1210 [13] = experiment: In vivo T/C (survival time treated/survival time control x 100) was determined against L1210 leukemia cells at 10 mg/Kg; format: functional, Mus musculus; in short: as §5
P388 [14] = experiment: In vivo T/C (survival time treated/survival time control x 100) was determined against P388 leukemia cells at 10 mg/Kg; format: functional, Mus musculus; in short: as §2
P388 [15] = experiment: In vivo T/C (survival time treated/survival time control x 100) was determined against P388 leukemia cells at 5.0 mg/Kg; format: functional, Mus musculus; in short: as §2
[16] = Tested for cytotoxicity in the multiple tumor disk diffusion soft agar assay at the dose of 15 ug/disk against solid tumor C38; format: functional, Mus musculus; in short: as §1
[17] = Tested for the change in body weight between day 1 and 7 for murine solid tumor model 3LL early stage that is subcutaneously implanted by the intravenous treatment at the dose of 5 mg/kg in 1-4 schedule; format: functional, Mus musculus
[18] = Tested for medium tumor weight of treated /control animals x 100 (% T/C) for murine solid tumor model B16 early stage that is subcutaneously implanted by the intravenous treatment at the dose of 5 mg/kg in 1-4 schedule; format: functional, Mus musculus
In short: (§6)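 sc implant of 1 mm³ tumor fragment. MA 16/C in C3H mice, B16 in C57BL/6 mice, C26 in CD2F1 mice; 10 per group. iv dosing on days 1-4 at 10 mL/kg. Mice weighed daily. Killed day 14 (C26) or day 15 (MA 16/C, B16) and tumors weighed. T/C×100 from median tumor weight, treated vs control. Body weight change taken from day 1 to 7.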

[19] = Tested for the change in body weight between day 1 and 7 for murine solid tumor model B16 early stage that is subcutaneously implanted by the intravenous treatment at the dose of 10 mg/kg in 1-4 schedule; format: functional; settings: Mus musculus, dose 5 mg/kg, in the assay text read “5 mg/kg” for “10 mg/kg”; in short: as §6
[20] = Tested for medium tumor weight of treated /control animals x 100 (% T/C) for murine solid tumor model C26 early stage that is subcutaneously implanted by the intravenous treatment at the dose of 10 mg/kg in 1-4 schedule; format: functional, Mus musculus; in short: as §6
[21] = Tested for the change in body weight between day 1 and 7 for murine solid tumor model C26 early stage that is subcutaneously implanted by the intravenous treatment at the dose of 10 mg/kg in 1-4 schedule; format: functional, Mus musculus; in short: as §6
[22] = Tested for medium tumor weight of treated /control animals x 100 (% T/C) for murine solid tumor model MA 16/C early stage that is subcutaneously implanted by the intravenous treatment at the dose of 10 mg/kg in 1-4 schedule; format: functional, Mus musculus; in short: as §6
[23] = Tested for the change in body weight between day1 and 7 for murine solid tumor model MA 16/C early stage that is subcutaneously implanted by the intravenous treatment; format: functional, Mus musculus
In short: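 Mice given sc 1 mm³ tumor fragment: C26 in CD2F1 mice, MA 16/C in C3H mice (tumors passaged in strain of origin), 10 per group. Drug given iv days 1–4 at 10 mL/kg. Animals weighed daily and watched for toxicity. Body-weight change taken from day 1 to day 7. Killed day 14 (C26) or 15 (MA 16/C).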

[24] = Tested for medium tumor weight of treated /control animals x 100 (% T/C) for murine solid tumor model 3LL early stage that is subcutaneously implanted by the intravenous treatment at the dose of 10 mg/kg in 1-4 schedule; format: functional, Mus musculus
[25] = Tested for the change in body weight between day 1 and 14 for murine solid tumor model 3LL advanced stage that is intramuscularly implanted by the intravenous treatment at the dose of 10 mg/kg in 7-10 schedule; settings: Mus musculus
[26] = Tested for mean number of metastases of treated /control animals x 100 (% T/C) for murine solid tumor model 3LL advanced stage that is intramuscularly implanted by the intravenous treatment at the dose of 10 mg/kg in 7-10 schedule; settings: Mus musculus
L1210 [27] = experiment: Tested for cytotoxicity in the multiple tumor disk diffusion soft agar assay at the dose of 15 ug/disk against leukemia L1210; U = 32 uM; format: functional, Mus musculus; in short: as §1
[28] = Tested for cytotoxicity in the multiple tumor disk diffusion soft agar assay at the dose of 15 ug/disk against solid tumor C38; U = 32 uM; format: functional, Mus musculus; in short: as §1
P388 [29] = experiment: In vivo T/C (survival time treated/survival time control x 100) was determined against P388 leukemia cells at 2.5 mg/Kg; format: functional, Mus musculus; in short: as §2
L1210 [30] = experiment: In vivo T/C (survival time treated/survival time control x 100) was determined against L1210 leukemia cells at 20 mg/Kg; format: functional, Mus musculus; in short: as §5
[31] = Tested for cytotoxicity in the multiple tumor disk diffusion soft agar assay at the dose of 15 ug/disk against solid tumor C38; range is 650-675; format: functional, Mus musculus; in short: as §1
L1210 [32] = experiment: Tested for cytotoxicity in the multiple tumor disk diffusion soft agar assay at the dose of 15 ug/disk against leukemia L1210; range is 420-490; format: functional, Mus musculus; in short: as §1
[33] = Tested for cytotoxicity in the multiple tumor disk diffusion soft agar assay at the dose of 15 ug/disk against solid tumor C38; range is 550-600; format: functional, Mus musculus; in short: as §1
L1210 [34] = experiment: Tested for cytotoxicity in the multiple tumor disk diffusion soft agar assay at the dose of 15 ug/disk against leukemia L1210; format: functional, Mus musculus; in short: as §1

Cc1c[nH]c(NCC(C)CN(C)C)c2c3c(ccc4cc(O)ccc43)nc1-2 (centres undefined)
Cytotoxicity (L1210 [1]): 300 U
T/C x100 (P388 [2]): 213
IC50 (Mus musculus [3]): 0.1 µg/mL (≈ 0.276 µM)
Cytotoxicity [4]: 675 U
Cytotoxicity [5]: 850 U
Change in weight [6]: -1.7 g
Survivors (Mus musculus [7]): 2
Survivors (Mus musculus [8]): 3
T/C [9]: 0%

CCN(CC)CCCNc1ncc(C)c2c1c1c3ccccc3ccc1n2C
Cytotoxicity (L1210 [10]): 450 U
T/C x100 (P388 [11]): 124
IC50 (P388 [12]): 0.1 µg/mL (≈ 0.267 µM)
Cytotoxicity [4]: 520 U

Cc1cnc(NCCCN(C)C)c2c1[nH]c1ccc3cc(O)ccc3c12 [INTOPLICINE]
T/C x100 (L1210 [13]): 143
Cytotoxicity (L1210 [1]): 375 U
T/C x100 (P388 [14]): 270
T/C x100 (P388 [15]): 182
IC50 (P388 [12]): 0.025 µg/mL (≈ 0.0717 µM)
Cytotoxicity [16]: 700 U
Cytotoxicity [5]: 850 U
Survivors (Mus musculus [7]): 5
Change in weight [17]: -2.1 g
T/C [18]: 28%
Change in weight [19]: -1.1 g
T/C [20]: 0%
Change in weight [21]: -1.9 g
T/C [22]: 2%
Change in weight [23]: -1.7 g
T/C [24]: 0%
Change in weight [25]: -2.8 g
T/C [26]: 34%

Cc1cnc(NCCCN(C)C)c2c3ccc4c(O)cccc4c3n(C)c12
Cytotoxicity (L1210 [27]): 675 U
T/C x100 (P388 [2]): 135
IC50 (P388 [12]): 0.025 µg/mL (≈ 0.069 µM)
Cytotoxicity [28]: 900 U

Cc1c[nH]c(NCCCN(C)C)c2c3cc(O)ccc3nc1-2
T/C x100 (P388 [29]): 130

CCN(CC)CCCNc1ncc(C)c2c1c1c3ccc(O)cc3ccc1n2C
T/C x100 (L1210 [30]): 129
Cytotoxicity (L1210 [1]): 450 U
T/C x100 (P388 [2]): 232
IC50 (P388 [12]): 0.025 µg/mL (≈ 0.064 µM)
Cytotoxicity [31]: 650 U

Cc1c[nH]c(NCCCN(C)C)c2c3ccc4ccccc4c3nc1-2
Cytotoxicity (L1210 [32]): 420 U
Cytotoxicity (L1210 [1]): 500 U
T/C x100 (P388 [14]): 115
IC50 (P388 [12]): 0.375 µg/mL (≈ 1.13 µM)
Cytotoxicity [33]: 550 U
Cytotoxicity [5]: 310 U

Cc1cnc(NCCCN(C)C)c2c1[nH]c1ccc3ccccc3c12
Cytotoxicity (L1210 [34]): 550 U
IC50 (P388 [12]): 0.1 µg/mL (≈ 0.301 µM)
Cytotoxicity [16]: 675 U

CCN(CC)CCCNc1ncc(C)c2c1c1ccc3c(OC)cccc3c1n2C
Cytotoxicity (L1210 [1]): 450 U
T/C x100 (P388 [11]): 124
IC50 (P388 [12]): 0.75 µg/mL (≈ 1.85 µM)
Cytotoxicity [4]: 430 U

Source: ChEMBL document CHEMBL1124779, “Synthesis and antitumor activity of 1-[[(dialkylamino)alkyl]amino]-4-methyl-5H-pyrido[4,3-b]benzo[e]- and -benzo[g])indoles. A new class of antineoplastic agents” (1990)
